Measurements published in ChEMBL document CHEMBL3867423, “New imidazolidineiminothione derivatives: Synthesis, spectral characterization and evaluation of antitumor, antiviral, antibacterial and antifungal activities” (Eur J Med Chem, 2016).
Converted amounts (≈) assume the structure as drawn.

Key:
Pseudomonas aeruginosa [1] = assay: Antibacterial activity against Pseudomonas aeruginosa ATCC 25619 at 5 mg after 24 hrs by agar well diffusion assay; format: functional; settings: ATCC 25619, 24 h, read-out: DIZ
Summary of the method: (§1)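 Agar well diffusion. 100 µL inoculum (1×10⁸ CFU/mL bacteria, 1×10⁶ CFU/mL yeast) spread on nutrient agar (bacteria) or Sabouraud dextrose agar (fungi). 10 mm wells loaded with 100 µL of 5 mg/mL compound in DMSO. DMSO as negative control. Erythromycin (bacteria) or […] (fungi) at 5 mg/ml as standards. Plates incubated 24 h at 37 °C. Inhibition zone diameter (mm) measured, mean of triplicate.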

Candida albicans [2] = assay: Antifungal activity against Candida albicans IMRU 3669 at 5 mg after 24 hrs by agar well diffusion assay; format: functional; settings: IMRU 3669, 24 h, read-out: DIZ; summary of the method: as §1
Bacillus pumilus [3] = assay: Antibacterial activity against Bacillus pumilus at 5 mg after 24 hrs by agar well diffusion assay; format: functional; settings: read-out: DIZ; summary of the method: as §1
Micrococcus luteus [4] = assay: Antibacterial activity against Sarcina lutea at 5 mg after 24 hrs by agar well diffusion assay; format: functional; settings: read-out: DIZ; summary of the method: as §1
[5] = Cytotoxicity against human HCT116 cells assessed as decrease in cell viability after 48 hrs by SRB assay; format: functional, cell-based; settings: hct-116
Summary of the method: (§2)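 SRB assay. Cells seeded at 10⁴ per well and allowed to attach for 24 h. Exposed to 0, 5, 12.5, 25 and 50 µg/mL, triplicate wells per dose, for 48 h at 37 °C in 5% CO₂. Cells fixed and SRB-stained; excess dye removed with acetic acid, bound dye recovered in Tris-EDTA and read on an ELISA reader. IC50 read from the surviving-fraction curve.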

Bacillus subtilis = assay: Antibacterial activity against Bacillus subtilis NCTC 10400 at 5 mg after 24 hrs by agar well diffusion assay; format: functional; settings: NCTC 10400, 24 h, read-out: DIZ; summary of the method: as §1
Coxsackievirus B4 = assay: Antiviral activity against human Coxsackie virus B4 infected in African green monkey Vero cells by plaque formation assay; format: functional; set-up: concentration or dose not given beside the values
Hepatovirus A = assay: Antiviral activity against Hepatitis A virus infected in African green monkey Vero cells by plaque formation assay; format: functional; set-up: concentration or dose not given beside the values
Escherichia coli = assay: Antibacterial activity against Escherichia coli ATCC 10536 at 5 mg after 24 hrs by agar well diffusion assay; format: functional; settings: ATCC 10536, 24 h, read-out: DIZ; summary of the method: as §1
[6] = Cytotoxicity against human PC3 cells assessed as decrease in cell viability after 48 hrs by SRB assay; format: functional, cell-based; settings: pc-3; summary of the method: as §2
[7] = Antifungal activity against Penicillium chrysogenum at 5 mg after 24 hrs by agar well diffusion assay; format: functional; summary of the method: as §1
[8] = Cytotoxicity against human MCF7 cells assessed as decrease in cell viability after 48 hrs by SRB assay; format: functional, cell-based; set-up: unit not given here; summary of the method: as §2
Aspergillus niger = assay: Antifungal activity against Aspergillus niger at 5 mg after 24 hrs by agar well diffusion assay; format: functional; settings: read-out: DIZ; summary of the method: as §1
[9] = Cytotoxicity against human HepG2 cells assessed as decrease in cell viability after 48 hrs by SRB assay; format: functional, cell-based; summary of the method: as §2
Micrococcus luteus [10] = assay: Antibacterial activity against Micrococcus luteus ATCC 10240 at 5 mg after 24 hrs by agar well diffusion assay; format: functional; settings: ATCC 10240, 24 h, read-out: DIZ; summary of the method: as §1
Human alphaherpesvirus 1 = assay: Antiviral activity against HSV1 infected in African green monkey Vero cells by plaque formation assay; format: functional; set-up: concentration or dose not given beside the values
Pseudomonas aeruginosa [11] = assay: Antibacterial activity against Pseudomonas aeruginosa ATCC 25619 after 24 hrs by two-fold serial dilution method; format: functional; settings: ATCC 25619, 24 h
Summary of the method: (§3)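 Two-fold serial dilutions of DMSO stock in adjusted Mueller-Hinton broth, final 100 to 0.78 µg/ml. Bacteria pre-grown in nutrient broth, fungi in malt extract broth (48 h). Each 5 ml tube given 0.1 ml inoculum (1×10⁸ CFU/ml bacteria, 1×10⁶ CFU/ml fungi), incubated 37 °C 24 h. MIC taken as lowest concentration with no growth; triplicate, averaged.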

Candida albicans [12] = assay: Antifungal activity against Candida albicans IMRU 3669 after 24 hrs by two-fold serial dilution method; format: functional; settings: IMRU 3669, 24 h; summary of the method: as §3
Bacillus pumilus [13] = assay: Antibacterial activity against Bacillus pumilus after 24 hrs by two-fold serial dilution method; format: functional; summary of the method: as §3
Micrococcus luteus [14] = assay: Antibacterial activity against Sarcina lutea after 24 hrs by two-fold serial dilution method; format: functional; summary of the method: as §3
Micrococcus luteus [15] = assay: Antibacterial activity against Micrococcus luteus ATCC 10240 after 24 hrs by two-fold serial dilution method; format: functional; settings: ATCC 10240, 24 h; summary of the method: as §3

| SMILES | zone of inhibition at 5000 µg/disc (Pseudomonas aeruginosa [1]) | zone of inhibition at 5000 µg/disc (Candida albicans [2]) | zone of inhibition at 5000 µg/disc (Bacillus pumilus [3]) | zone of inhibition at 5000 µg/disc (Micrococcus luteus [4]) | IC50 [5] | zone of inhibition at 5000 µg/disc (Bacillus subtilis) | Activity (Coxsackievirus B4) | Activity (Hepatovirus A) | zone of inhibition at 5000 µg/disc (Escherichia coli) | IC50 [6] | inhibition zone (IZ) [7] | IC50 [8] | zone of inhibition at 5000 µg/disc (Aspergillus niger) | IC50 [9] | zone of inhibition at 5000 µg/disc (Micrococcus luteus [10]) | Activity (Human alphaherpesvirus 1) | further results |
| --- | --- | --- | --- | --- | --- | --- | --- | --- | --- | --- | --- | --- | --- | --- | --- | --- | --- |
| COc1ccc(OC)c(N2C(=O)N(c3ccc4c(c3)Cc3ccccc3-4)C(=N)C2=S)c1 | 0 mm | 14 mm | 17 mm | 24 mm | 0.047 µg | 12 mm | 0% | 29.9% | 18 mm | 0.056 µg | 18 mm | 0.052 | 14 mm | 0.048 µg | 16 mm | 32.4% | – |
| N=C1C(=S)N(c2cc(Cl)cc(Cl)c2)C(=O)N1c1cc(Cl)c(Cl)cc1Cl | 18 mm | 21 mm | 21 mm | 21 mm | 0.015 µg | 27 mm | 20.6% | 80.3% | 27 mm | 0.017 µg | 20 mm | 0.015 | 15 mm | 0.017 µg | 16 mm | 96.7% | – |
| CC[C@H]1OC(=O)[C@H](C)[C@@H](O[C@H]2C[C@@](C)(OC)[C@@H](O)[C@H](C)O2)[C@H](C)[C@@H](O[C@@H]2O[C@H](C)C[C@H](N(C)C)[C@H]2O)[C@](C)(O)C[C@@H](C)C(=O)[C@H](C)[C@@H](O)[C@]1(C)O [ERYTHROMYCIN] | 30 mm | – | 32 mm | 44 mm | – | 40 mm | – | – | 37 mm | – | – | – | – | – | 32 mm | – | – |
| COc1ccc(OC)c(N2C(=O)N(c3ccc(SC)cc3)C(=N)C2=S)c1 | 25 mm | 27 mm | 20 mm | 31 mm | 0.05 µg | 29 mm | 18.5% | 0% | 29 mm | 0.047 µg | 22 mm | 0.028 | 20 mm | 0.029 µg | 17 mm | 85.7% | MIC (Pseudomonas aeruginosa [11]): 0.78 µg/mL (≈ 2.01 µM); MIC (Candida albicans [12]): 6.25 µg/mL (≈ 16.1 µM); MIC (Bacillus pumilus [13]): 6.25 µg/mL (≈ 16.1 µM); MIC (Micrococcus luteus [14]): 6.25 µg/mL (≈ 16.1 µM); MIC (Micrococcus luteus [15]): 6.25 µg/mL (≈ 16.1 µM) |
| N=C1C(=S)N(c2cc(Cl)cc(Cl)c2)C(=O)N1c1c(Cl)cccc1Cl | 17 mm | 23 mm | 17 mm | 27 mm | 0.039 µg | 19 mm | 0% | 70.2% | 19 mm | 0.064 µg | 18 mm | 0.02 | 15 mm | 0.039 µg | 16 mm | 33.6% | – |
| N=C1C(=S)N(c2ccccc2)C(=O)N1c1c(Cl)cccc1Cl | 15 mm | 23 mm | 18 mm | 26 mm | – | 18 mm | 0% | 0% | 18 mm | – | 16 mm | – | 17 mm | – | 14 mm | 33.3% | – |
| COc1ccc(N2C(=O)N(c3cccc(Cl)c3)C(=N)C2=S)c(OC)c1 | 16 mm | 27 mm | 17 mm | 28 mm | 0.023 µg | 20 mm | 2.3% | 36.2% | 20 mm | 0.031 µg | 20 mm | 0.02 | 18 mm | 0.012 µg | 14 mm | 47.4% | – |
| COc1ccc(OC)c(N2C(=O)N(c3ccc(C)cc3)C(=N)C2=S)c1 | 14 mm | 17 mm | 20 mm | 26 mm | 0.014 µg | 16 mm | 0% | 30.7% | 16 mm | 0.048 µg | 17 mm | 0.015 | 16 mm | 0.037 µg | 17 mm | 50.2% | – |
| Cc1ncc([N+](=O)[O-])n1CCO [METRONIDAZOLE] | – | 27 mm | – | – | – | – | – | – | – | – | 25 mm | – | 33 mm | – | – | – | – |
| COc1cccc2c1C(=O)c1c(O)c3c(c(O)c1C2=O)C[C@@](O)(C(=O)CO)C[C@@H]3O[C@H]1C[C@H](N)[C@H](O)[C@H](C)O1 [DOXORUBICIN] | – | – | – | – | 0.007 µg | – | – | – | – | 0.008 µg | – | – | – | 0.007 µg | – | – | – |
| N=C1C(=S)N(c2cc(Cl)cc(Cl)c2)C(=O)N1c1cccc(Cl)c1 | 0 mm | 24 mm | 15 mm | 24 mm | 0.041 µg | 30 mm | 41.6% | 100% | 30 mm | 0.031 µg | 21 mm | 0.011 | 16 mm | 0.025 µg | 16 mm | 36.4% | – |
| Cc1ccc(F)cc1N1C(=N)C(=S)N(c2ccc(Br)cc2)C1=O | 21 mm | 22 mm | 21 mm | 23 mm | – | 22 mm | 0% | 36.2% | 20 mm | – | 21 mm | – | 20 mm | – | 22 mm | 43.1% | – |
| N=C1C(=S)N(c2cc(Cl)cc(Cl)c2)C(=O)N1c1ccc(Cl)c(C(F)(F)F)c1 | 21 mm | 22 mm | 21 mm | 23 mm | 0.044 µg | 20 mm | 0% | 0% | 18 mm | 0.039 µg | 20 mm | 0.024 | 12 mm | 0.028 µg | 21 mm | 9.6% | – |
| Cc1ccc(N2C(=N)C(=S)N(c3cc(Cl)cc(Cl)c3)C2=O)cc1 | 16 mm | 21 mm | 20 mm | 28 mm | 0.053 µg | 16 mm | 43.6% | 66% | 16 mm | 0.035 µg | 19 mm | 0.009 | 18 mm | 0.014 µg | 17 mm | 71.6% | – |
